Experimental data as given in ChEMBL document CHEMBL1123549, “Detection of N-acetyl-p-benzoquinone imine produced during the hydrolysis of the model phenacetin metabolite N-(pivaloyloxy)phenacetin” (J Med Chem, 1986).
Values belong to the molecule of their own block, whether it stands above or below them.

Assays:
Format in all cases: ADME
[1] = Pseudo-first-order rate constant for the decomposition of compound at 25 degree C in presence of HCl at pH 1.00; Too fast to measure by conventional methods; conditions: buffer
How it was run: (§1)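 Hydrolysis followed by UV absorbance (repetitive scans; traces at 266.5 and 245 nm) at 25.0 ± 0.1 °C in 5 vol % CH3CN-H2O, ionic strength 0.50 M (KCl). Media were HCl solutions, or acetate or phosphate buffers at 0.01 M total buffer. Meter pH was corrected by subtracting 0.05. Rate constants came from fitting absorbance vs. time to a first-order or two-consecutive-first-order equation.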

[2] = Pseudo-first-order rate constant for the decomposition of compound at 25 degree C in presence of KOAc/HCl at pH 5.64; conditions: buffer; how it was run: as §1
[3] = Pseudo-first-order rate constant for the decomposition of compound at 25 degree C in presence of KOAc/HCl at pH 4.60; conditions: buffer, pH 4.6; how it was run: as §1
[4] = Pseudo-first-order rate constant for the decomposition of compound at 25 degree C in presence of K2HPO4/[…]/HCl at pH 5.75; conditions: buffer; how it was run: as §1
[5] = Pseudo-first-order rate constant for the decomposition of compound at 25 degree C in presence of K2HPO4/[…]/HCl at pH 6.77; conditions: buffer; how it was run: as §1
[6] = Pseudo-first-order rate constant for the decomposition of compound at 25 degree C in presence of K2HPO4/[…]/HCl at pH 7.55; conditions: buffer; how it was run: as §1
[7] = (§2) Pseudo-first-order rate constant for the decomposition of compound at 25 degree C in presence of HCl at pH 1.00; conditions: buffer
How it was run: (§3)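 Hydrolysis run in 5 vol % CH3CN-H2O, ionic strength 0.50 M (KCl), HCl solution, (25.0 ± 0.1) °C. pH meter readings corrected as pH = reading − 0.05, calibrated on standardized HCl. Progress followed by repetitive UV absorbance scans. Absorbance vs. time at 266.5 and 245 nm fit by least squares to the rate equation for two consecutive first-order processes, giving pseudo-first-order rate constants.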

[8] = as §2; conditions: buffer; how it was run: as §1; remark: listed apart in the source
[9] = Pseudo-first-order rate constant for the decomposition of compound at 25 degree C in presence of HCl at pH 3.02; conditions: buffer; how it was run: as §1
[10] = (§4) Pseudo-first-order rate constant for the decomposition of compound at 25 degree C in presence of HCl at pH 2.00; conditions: buffer; how it was run: as §1
[11] = as §4; conditions: buffer; how it was run: as §3; remark: listed apart in the source
[12] = Pseudo-first-order rate constant for the decomposition of compound at 25 degree C in presence of KOAc/HCl at pH 3.71; conditions: buffer; how it was run: as §1
[13] = Pseudo-first-order rate constant for the decomposition of compound at 25 degree C in presence of HCl at pH 2.00; Too fast to measure by conventional methods; conditions: buffer; how it was run: as §1
[14] = Pseudo-first-order rate constant for the decomposition of compound at 25 degree C in presence of HCl at pH 2.31; conditions: buffer; how it was run: as §3
[15] = Pseudo-first-order rate constant for the decomposition of compound at 25 degree C in presence of HCl at pH 2.62; conditions: buffer; how it was run: as §3
[16] = Pseudo-first-order rate constant for the decomposition of compound at 25 degree C in presence of HCl at pH 1.30; conditions: buffer, pH 1.3; how it was run: as §3
[17] = Pseudo-first-order rate constant for the decomposition of compound at 25 degree C in presence of HCl at pH 1.59; conditions: buffer; how it was run: as §3

k0 [2]: 0.0224 s⁻¹
k' [2]: 0.000394 s⁻¹
k'' [2]: 0.00261 s⁻¹
k0 [3]: 0.0263 s⁻¹
k' [3]: 0.0037 s⁻¹
k'' [3]: 0.000642 s⁻¹
k0 [4]: 0.0226 s⁻¹
k' [4]: 0.000303 s⁻¹
k'' [4]: 0.00287 s⁻¹
k0 [5]: 0.0219 s⁻¹
k' [5]: 0.0000512 s⁻¹
k0 [6]: 0.0214 s⁻¹
k' [6]: 0.0000288 s⁻¹
k'' [7]: 0.00606 s⁻¹
k0 [8]: 0.0271 s⁻¹
k0 [9]: 0.0205 s⁻¹
k' [9]: 0.155 s⁻¹
k'' [9]: 0.000476 s⁻¹
k0 [10]: 0.0252 s⁻¹
k'' [11]: 0.000996 s⁻¹
k0 [12]: 0.0246 s⁻¹
k' [12]: 0.0246 s⁻¹
k'' [12]: 0.000471 s⁻¹
Compound: CCOc1ccc(N(OC(=O)C(C)(C)C)C(C)=O)cc1
k' [1]: Too fast to measure by conventional methods
k' [13]: Too fast to measure by conventional methods

Compound: CC(=O)N=C1C=CC(=O)C=C1
k'' [14]: 0.000703 s⁻¹
k'' [15]: 0.000575 s⁻¹
k'' [7]: 0.00639 s⁻¹
k'' [11]: 0.000977 s⁻¹
k'' [16]: 0.0034 s⁻¹
k'' [17]: 0.0019 s⁻¹
